Screens as filed in PubChem.
A1 apoptosis 2 = blocks A1, raising caspase activity | MEF A1-2A-BIM cells, caspase-Glo luminescence, 3 h; percent of clofoctol response, DMSO zero | caspase activation, % (no concentration beside the values) | 24,000 tested, under 10 active | AID 2465; in the data active = caspase activation above about 5.9%; inconclusive = no clear call, values can overlap the other calls; inactive = below about 2.2%
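Material: A1-2A-BIM-expressing MEF cells. Buffer or medium: RPMI-1640 plus 10% FBS. Incubation: cells settled overnight, compound exposure 3 h at 37 °C, 5% CO2. Signal: Caspase-Glo 3/7 luminescence, 1 h at room temperature.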
T cruzi intra = intracellular Trypanosoma cruzi inhibition; intracellular Trypanosoma cruzi in host cells, plate reader; activity score (inhibition), % at 5.01 µM; 4.9% of 22,000 active; in the data active = activity score above about 55%; inconclusive = no clear call, values can overlap the other calls;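 note: parasites and compound incubated about four days before reading; 0% = median of neutral control wells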
INS-1E ATP HTS = preserves ATP levels in cytokine-treated INS-1E cells. protection from cytokine-induced ATP loss, % at 10 µM. 0.1% of 20,000 active. INS-1E cytokine-induced death, ATP luminescence, 48 h; normalised: neutral wells 0, positive control 100;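 active = mean replicate protection from cytokine-induced ATP loss at least 50% and at least 75% of replicates each reaching 50%; inconclusive = meets only one of the two criteria, mean or replicate share; inactive = fails both the mean and replicate share criteria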
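Assay system: INS-1E rat cells / Quantity: 8000 cells per well / Medium: RPMI without phenol red, 5% FBS / Probe or stimulus: three-cytokine cocktail (IFN-γ, TNF-α, IL-1β) / Dosing: one compound concentration, pin transfer / Timing: 48 h co-treatment, 10 min post-lysis read / Technique: CellTiter-Glo luminescence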
An asterisk follows results filed as active; ? = inconclusive; . = no result shown. Many of the other results were omitted from the sample, so hits are more common in it than they were.

SMILES	A1 apoptosis 2	T cruzi intra	INS-1E ATP HTS
O=C(O)CCCCCC(=O)N/N=C/c1ccccc1[N+](=O)[O-]	0.7	-19.3	7.5
O=C(NO)c1ccc(C(=O)N/N=C/c2cccc(Br)c2)cc1	.	-7.1	-7.4
C[C@@H]1CCCCO[C@H](CN(C)C(=O)Nc2ccc(C(F)(F)F)cc2)[C@@H](C)CN([C@@H](C)CO)C(=O)c2cc(NC(=O)Nc3ccc(C(F)(F)F)cc3)ccc2O1	0.5	.	.
O=C(N/N=C/c1cc(I)cc(I)c1O)c1ccccc1O	-2.6	81.7*	-104.8
COC(=O)CCCCCCC(=O)N/N=C/c1ccc(OCc2ccccc2)cc1O	.	44.1	-11.7
C[C@@H]1CCCCO[C@@H](CN(C)CC2CCCCC2)[C@@H](C)CN([C@H](C)CO)C(=O)c2cc(NS(=O)(=O)c3ccc(Cl)cc3)ccc2O1	-1.2	62.5*	-22.5
C[C@H](CO)N1C[C@H](C)[C@H](CN(C)Cc2ccc(Oc3ccccc3)cc2)Oc2c(NC(=O)Nc3ccc(C(F)(F)F)cc3)cccc2C1=O	.	61.9*	-110.8
COC(=O)CCCCCCC(=O)N/N=C/c1ccc(C(F)(F)F)cc1	.	-13.2	14.4
O=C(CCCCCC(=O)N/N=C/c1c(F)c(F)c(F)c(F)c1F)NO	0.1	.	.
C[C@H](CO)N1C[C@H](C)[C@@H](CN(C)CC2CCCCC2)Oc2c(NC(=O)c3ccc(-c4nccs4)cc3)cccc2C1=O	.	44.8	-37.2
C[C@H]1CN([C@@H](C)CO)C(=O)c2cccc(NC(=O)c3ccc(-c4nccs4)cc3)c2O[C@H]1CN(C)Cc1ccc(C(=O)Nc2ccccc2N)cc1	-2.5	71.4*	-15.4
O=C(CCCCCCC(=O)Nc1ccccc1O)N/N=C/c1cccnc1	0.7	2.7	-6.8
C[C@H]1CN([C@@H](C)CO)C(=O)Cc2cc(N(C)C)ccc2O[C@H]1CN(C)Cc1ccc(C(=O)Nc2ccccc2N)cc1	.	61.9*	31.5
COC(=O)CCCCCCC(=O)N/N=C/[C@H](O)[C@@H](O)[C@@H](O)[C@H](O)CO	0.4	-13.1	8.6
C[C@H](CO)N1C[C@H](C)[C@@H](CN(C)Cc2ccc(Cl)c(Cl)c2)Oc2c(NC(=O)c3ccc(-c4nccs4)cc3)cccc2C1=O	-0.9	62.2*	-31.7
COCCOC(=O)N1C(=O)[C@@]2(c3ccccc31)[C@H](C(=O)N1CCN(c3ncccn3)CC1)[C@H]1C(=O)O[C@H](c3ccccc3)[C@H](c3ccccc3)N1[C@@H]2c1ccccc1OCCO	0.1	.	.
[N-]=[N+]=Nc1ccc(NC(=O)c2ccccc2)cc1	-6.5	.	.
O=C(CCCCCCC(=O)Nc1ccccc1O)N/N=C/c1cc(Br)cc(Br)c1O	-0.3	34.5	5.1
O=C(NO)c1cccc(C(=O)N/N=C/c2ccccc2OCCO)c1	-0.8	-12.6	10.0
C[C@H](CO)N1C[C@H](C)[C@H](CN(C)Cc2ccc(Cl)c(Cl)c2)Oc2ccc(NC(=O)Cc3cn(C)c4ccccc34)cc2C1=O	0.5	56.4*	-21.4
C[C@@H]1CCCCO[C@H](CN(C)Cc2ccc(Cl)c(Cl)c2)[C@@H](C)CN([C@H](C)CO)C(=O)c2cc(NC(=O)Nc3cccc4ccccc34)ccc2O1	0.8	61.9*	-16.5
O=C(NO)c1cccc(C(=O)N/N=C/c2ccc3c(c2)CCO3)c1	-0.9	-7.0	-11.5
C=C(C)[C@@H]1CC=C(/C=N/NC(=O)CCCCCCC(=O)Nc2ccccc2O)CC1	1.3	-1.0	0.2
C[C@@H]1CN([C@@H](C)CO)C(=O)Cc2cc(NC(=O)Nc3ccccc3)ccc2O[C@@H]1CN(C)Cc1ccc(-c2ccccc2)cc1	-0.6	62.4*	-10.8
CC1(C)[C@H]2CC=C(/C=N\NC(=O)c3cccc(C(=O)NO)c3)[C@@H]1C2	.	0.8	-4.4
SMILES	A1 apoptosis 2	T cruzi intra	INS-1E ATP HTS
C[C@@H]1CN([C@@H](C)CO)C(=O)c2cccc(NC(=O)c3ccncc3)c2O[C@@H]1CN(C)Cc1ccc(C(=O)O)cc1	-0.1	-13.8	4.7
Cc1nnc(Sc2ccc(/C=N/NC(=O)CCCCCCC(=O)Nc3ccccc3O)o2)n1C	.	-3.4	0.9
C[C@H](CO)N1C[C@H](C)[C@H](CN(C)Cc2ccc(Oc3ccccc3)cc2)Oc2c(NS(=O)(=O)c3ccccc3)cccc2C1=O	-1.9	21.7	-43.9
C[C@@H]1CN([C@H](C)CO)C(=O)c2cc(NS(=O)(=O)c3cccs3)ccc2O[C@H]1CN(C)S(=O)(=O)c1ccc(F)cc1	.	-7.3	.
C[C@@H]1CN([C@H](C)CO)C(=O)c2cccc(NC(=O)CCCCCC(=O)Nc3ccccc3N)c2O[C@H]1CN(C)Cc1ccc(Cl)c(Cl)c1	-2.0	.	.
NC(=O)COc1ccccc1/C=N/NC(=O)CCCCC(=O)NO	0.4	-16.6	4.6
C[C@H](CO)N1C[C@H](C)[C@@H](CN(C)Cc2ccc3c(c2)OCO3)Oc2c(NC(=O)Nc3ccc(C(F)(F)F)cc3)cccc2C1=O	.	83.5*	-36.3
CC1=C(C/C=N/NC(=O)CCCCCCC(=O)Nc2ccccc2O)C(C)(C)CCC1	.	6.5	7.8
C[C@@H]1CN([C@@H](C)CO)C(=O)c2cccc(NC(=O)CCCCCC(=O)Nc3ccccc3N)c2O[C@H]1CN(C)Cc1ccccc1	-0.8	71.8*	19.3
C[C@H]1CN([C@@H](C)CO)C(=O)c2cccc(NC(=O)c3ccncc3)c2O[C@H]1CN(C)Cc1ccccc1	.	81.3*	2.7
CCn1c2ccccc2c2cc(/C=N/NC(=O)c3ccccn3)ccc21	-1.3	30.0	-5.5
O=C(NO)c1cccc(C(=O)N/N=C/c2cc(O)ccc2O)c1	-1.4	27.4	20.7
COc1ccc(CN(C)C[C@@H]2Oc3ccc(NC(=O)Cc4ccccc4)cc3CC(=O)N([C@@H](C)CO)C[C@@H]2C)cc1	0.0	66.9*	-4.0
C[C@H]1CN([C@@H](C)CO)C(=O)Cc2cc(NS(=O)(=O)c3ccccc3)ccc2O[C@@H]1CN(C)Cc1ccc(C(F)(F)F)cc1	.	67.0*	10.7
NC(=O)NCC#Cc1ccc2c(c1)[C@]1(C(=O)N2)[C@H](c2ccc(OCCO)cc2)N2[C@H](c3ccccc3)[C@H](c3ccccc3)OC(=O)[C@H]2[C@@H]1C(=O)Nc1nc2ccccc2s1	-0.7	.	.
C[C@H](CO)N1C[C@H](C)[C@H](CN(C)S(=O)(=O)c2ccccc2)Oc2ncc(C#Cc3ccc(C(F)(F)F)cc3)cc2C1=O	1.1	78.5*	.
O=C(CCCCCCC(=O)Nc1ccccc1O)N/N=C/c1ccc(I)cc1	0.3	-9.5	11.6
C[C@@H]1CCCCO[C@@H](CN(C)CC2CCCCC2)[C@@H](C)CN([C@H](C)CO)C(=O)c2cc(NC(=O)Nc3ccc4c(c3)OCO4)ccc2O1	-2.8	58.5*	-24.8
Cc1ccc(S(=O)(=O)Nc2ccc3c(c2)CC(=O)N([C@@H](C)CO)C[C@@H](C)[C@@H](CN(C)Cc2ccc4c(c2)OCO4)O3)cc1	-1.7	26.9	-3.4
